Shown are actives, neighbours in structure and some others; about 2.4% of the full set was active somewhere.
HTRA1 inhibitor – HTRA1 (human) protease inhibition | recombinant HTRA1, FP-rhodamine activity-based probe, fluorescence polarization | Q92743 | actives 0.5% (n = 340,000) | AID 504803 | inhibition, % at 5.96 µM; in the data active = inhibition above about 36%
JMJD2C inh – human JMJD2C demethylase inhibition; Q9H3R0; GST-JMJD2C(1-420) H3K9me3 demethylation, DELFIA europium; inhibition, % at 2.35 µM; actives 0.069% (n = 330,000);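 active = more than half of a compound's replicate wells show inhibition beyond 50%, single wells judged on their own value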;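 note: signal counts dimethyl H3K9 product captured on neutravidin plate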
ABHD4 inh – ABHD4 (mouse) inhibition, primary FP screen. inhibition, % at 8.92 µM. purified mABHD4, FP-Rh probe fluorescence polarization. actives 0.54% (n = 370,000);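 active = inhibition exceeding the mean over every tested compound plus 3 SD, cut at about 30% in these data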
Target sequence (Q8VD66 whole entry, looked up): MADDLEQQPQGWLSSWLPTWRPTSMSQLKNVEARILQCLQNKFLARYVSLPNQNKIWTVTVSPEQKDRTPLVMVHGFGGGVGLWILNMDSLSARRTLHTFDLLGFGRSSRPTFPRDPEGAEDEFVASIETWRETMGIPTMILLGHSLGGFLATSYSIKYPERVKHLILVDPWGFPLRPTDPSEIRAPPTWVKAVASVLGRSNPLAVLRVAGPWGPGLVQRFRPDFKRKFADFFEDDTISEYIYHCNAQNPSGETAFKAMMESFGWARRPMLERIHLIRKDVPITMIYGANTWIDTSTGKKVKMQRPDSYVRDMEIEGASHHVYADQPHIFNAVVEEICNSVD
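Test system: mABHD4 protein | Buffer or medium: HEPES pH 7.0 buffer, 150 mM NaCl, 0.01% Pluronic F-127 | Probe or stimulus: FP-Rh fluorescent activity-based probe, added after compound pre-incubation | Timing: Pre-incubation 45 min, probe exposure 60 min, at 25 °C | Technique: Fluorescence polarization, excitation 525 nm, emission 598 nm, BODIPY TMR filters | Repeats: Single well per compound (singlicate)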
PRMT1 FP inh – inhibitors of human PRMT1; Q99873; recombinant PRMT1, activity-based probe fluorescence polarization; inhibition, % at 2.79 µM; actives 1.3% (n = 370,000); AID 652257;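 active = inhibition above about 21% made by adding two undisclosed values, limit read from the data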
SIAE primary – blocks human sialic acid acetylesterase. inhibition, % at 9.66 µM. actives 0.69% (n = 370,000). Q9HAT2. SIAE FP-Rh probe binding, fluorescence polarization;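 active = inhibition above a cutoff: mean of compounds within the control limits plus 3 SD of those, cut at about 17% in these data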
ABHD4 confirm – ABHD4 (mouse) inhibition, FP confirmation; shares compounds with ABHD4 inh; purified mABHD4, FP-Rh probe fluorescence polarization; inhibition, % at 8.92 µM; actives 55% (n = 1,800);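 active = mean inhibition across replicates above the hit cutoff set in the primary screen, cut at about 30% in these data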
Hits are given with their value; - = inactive; . = no result given.

SMILES | HTRA1 inhibitor | JMJD2C inh | ABHD4 inh | PRMT1 FP inh | SIAE primary | ABHD4 confirm
O=C1C=C(Nc2ccccc2C(=O)O)c2ccccc2C1=O | - | - | 44 | - | - | 53
COC(=O)[C@H](CC(C)C)N(CCCc1cn(CC2CCCCC2)nn1)S(=O)(=O)c1ccccc1Br | . | . | - | - | - | .
COc1ccc(Oc2coc3cc(OC(=O)N4CCOCC4)ccc3c2=O)cc1 | - | - | - | - | - | .
Cc1ccc(/C=C2\SC(=S)N(C3CCS(=O)(=O)C3)C2=O)cc1 (stereo unspecified) | - | - | - | - | - | .
CCCCN1C(=O)Cc2c1nc(N)c1c(N)nc(N(CCC)CCC)c(C#N)c21 | - | - | - | - | - | .
CC(=O)N1CCC(=NNc2nc3ccccc3[nH]2)CC1 | . | - | 29.7 | - | - | -
CN1C(=O)CC(Sc2ccccc2C(=O)O)C1=O (stereo unspecified) | - | - | - | - | - | .
CNCc1ccccc1Sc1cc(O)ccc1O | - | . | 50 | 58 | - | 63
Fc1ccccc1NC(=S)NC1CCCC1 | - | - | - | - | - | .
CC(=O)Oc1ccc2c(=O)c(Oc3ccccc3)c(C)oc2c1OC(C)=O | - | - | 42 | - | - | -
COc1cccc(NC(=O)Nc2c(-c3ccc(F)cc3)nc3ncccn23)c1 | . | . | - | - | - | .
Oc1ccc(/C=N/n2c(COc3ccccc3)n[nH]c2=S)cc1O | - | - | 36 | - | - | -
CC(C)C1Nc2ccc(C(=O)O)cc2C2C=CCC21 (stereo unspecified) | - | - | 45 | - | - | 38
COc1ccccc1C(=O)NC1CCCCN(Cc2ccc(C)cc2)C1=O (stereo unspecified) | . | . | - | - | - | .
Cc1cc(C(=O)O)cc(S(=O)(=O)Nc2ccccc2C(=O)NC(C)c2ccccc2)c1C (stereo unspecified) | - | - | 33.9 | - | - | -
O=C(C1CCCCC1)N1CCN(c2ccccc2F)CC1 | - | - | 45 | - | - | -
Cc1c(C(=O)O)cccc1-c1ccc(/C=N/Nc2ccc(Br)cc2)o1 | - | - | 35 | - | - | 42
O=C(OCC#CCSc1nnc(-c2cccc3ccccc23)o1)c1ccc(Cl)c(C(F)(F)F)c1 | . | . | - | - | - | .
Cc1cccc(Oc2coc3cc(O)ccc3c2=O)c1 | - | - | - | - | - | .
CCOC(=O)Cn1cc(CN2C(C(=O)OC)CN(Cc3ccc(F)cc3)CCS2(=O)=O)nn1 (stereo unspecified) | . | . | - | - | - | .
Oc1ccc2ccccc2c1C=NNc1ccccn1 | - | . | 36 | - | - | -
Cc1ccc(C(=O)N2CCC2(C)C(=O)NC(C)C)cc1 (stereo unspecified) | . | . | - | - | - | .
Cc1cc(C)n(CC(=O)Nc2ccc3c(c2)OCO3)c(=O)c1C#N | - | - | 31 | - | - | -
Cc1c(Cc2ccccc2)c(=O)oc2c(O)c(O)ccc12 | . | - | 35 | - | - | 89
Cc1cccc(C)c1N1C(=O)CC(Sc2ccccc2N)C1=O (stereo unspecified) | - | . | - | - | - | .
SMILES | HTRA1 inhibitor | JMJD2C inh | ABHD4 inh | PRMT1 FP inh | SIAE primary | ABHD4 confirm
O=C(CSc1nnc(-c2ccccn2)n1Cc1ccco1)Nc1ccc(Oc2ccccc2)cc1 | . | . | - | - | - | .
CC(C(=O)O)N1C(=O)/C(=C/C=C/c2ccco2)SC1=S (stereo unspecified) | - | - | 37 | 56 | - | -
COC(=O)C1C(O)=C(C=Nc2ccc(N)cc2)C(=O)CC1(C)C (stereo unspecified) | - | - | 38 | - | - | -
COc1cc(OC)cc(C(=O)Nc2nc3ccccc3[nH]2)c1 | - | - | 36 | - | - | 31
COc1ccc(/C=N/Nc2nc(NCc3ccco3)nc(Nc3ccc(OC)cc3)n2)cc1 | - | - | - | - | - | .
COc1cc(OC)c2cc(C(=O)N/N=C/c3cccc(OC)c3O)[nH]c2c1 | - | - | 31.6 | - | - | 58.0
CCOC(=O)[C@@]12CCCC=C1N(CCc1ccc(Cl)cc1)C(=O)[C@H]2CC(=O)NCc1cccc(C(F)(F)F)c1 | . | . | - | - | - | .
COc1ccc(N2C(c3ccsc3)=Cc3cc4c(cc3C2c2c[nH]c3ccccc23)OCO4)cc1 (stereo unspecified) | . | . | - | - | - | .
Cc1ccc2nc(C3CCCCC3)c(Cc3ccsc3)n2c1 | . | . | - | - | - | .

Assay outcomes deposited in PubChem by several laboratories.
